Test system: HEK-293T
Experiment: Multiplex assay against HEK293T
Type: toxicity, cell-based
Settings: human
How it was run: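 Tubulin, mitochondrial-mass and membrane-permeability phenotypes are per cents of healthy-nucleus cells. Cells were gated by CellPathfinder machine learning into Hoechst high-intensity objects or normal cells, normal cells into healthy, pyknosed or fragmented nuclei, and pyknosed cells into mitotic or apoptotic. Before that, live cells stained at seeding with Hoechst33342, BioTracker Green Microtubule Cytoskeleton Dye, MitoTracker Red and Annexin V Alexa Fluor 680 were imaged on a CQ1 microscope at 37°C and 5% CO2 after compound addition.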

[1] = 12 h, 1 µM, compound concentration 1 uM, replicate 1
[2] = 12 h, 1 µM, compound concentration 1 uM, replicate 2
[3] = 12 h, 10 µM, compound concentration 10 uM, replicate 1
[4] = 12 h, 10 µM, compound concentration 10 uM, replicate 2
[5] = 24 h, 1 µM, compound concentration 1 uM, replicate 1
[6] = 24 h, 1 µM, compound concentration 1 uM, replicate 2
[7] = 24 h, 10 µM, compound concentration 10 uM, replicate 1
[8] = 24 h, 10 µM, compound concentration 10 uM, replicate 2
[9] = 48 h, 1 µM, compound concentration 1 uM, replicate 1
[10] = 48 h, 1 µM, compound concentration 1 uM, replicate 2
[11] = 48 h, 10 µM, compound concentration 10 uM, replicate 1
[12] = 48 h, 10 µM, compound concentration 10 uM, replicate 2

Structure (SMILES): C[C@H](N)COC(=O)[C@@H](CCCCN)NC(=O)Cc1c(-c2ccc3ccccc3c2)[nH]c2c1ccc1ccccc12
- Population Apoptotic (%) [1]: 22%
- Population Fragmented Nuclei (%) [1]: 6%
- Population Healthy Nuclei (%) [1]: 82%
- Population Hoechst High Intensity Objects (%) [1]: 8%
- Population Membrane Permeable-Phenotype (%) [1]: 0%
- Population Mitochondria Different-Phenotype (%) [1]: 37%
- Population Mitotic Cells (%) [1]: 77%
- Population Normal (%) [1]: 91%
- Population Pyknosed Nuclei (%) [1]: 10%
- Population Tubulin-Different-Phenotype (%) [1]: 27%
- Total Cell Count [1]: 458
- Population Apoptotic (%) [2]: 51%
- Population Fragmented Nuclei (%) [2]: 8%
- Population Healthy Nuclei (%) [2]: 74%
- Population Mitochondria Different-Phenotype (%) [2]: 65%
- Population Mitotic Cells (%) [2]: 48%
- Population Pyknosed Nuclei (%) [2]: 16%
- Population Tubulin-Different-Phenotype (%) [2]: 30%
- Total Cell Count [2]: 291
- Population Apoptotic (%) [3]: 41%
- Population Fragmented Nuclei (%) [3]: 7%
- Population Healthy Nuclei (%) [3]: 78%
- Population Hoechst High Intensity Objects (%) [3]: 11%
- Population Membrane Permeable-Phenotype (%) [3]: 0%
- Population Mitochondria Different-Phenotype (%) [3]: 60%
- Population Mitotic Cells (%) [3]: 58%
- Population Normal (%) [3]: 88%
- Population Pyknosed Nuclei (%) [3]: 14%
- Population Tubulin-Different-Phenotype (%) [3]: 54%
- Total Cell Count [3]: 435
- Population Apoptotic (%) [4]: 61%
- Population Fragmented Nuclei (%) [4]: 5%
- Population Hoechst High Intensity Objects (%) [4]: 7%
- Population Mitochondria Different-Phenotype (%) [4]: 72%
- Population Mitotic Cells (%) [4]: 38%
- Population Normal (%) [4]: 93%
- Population Pyknosed Nuclei (%) [4]: 16%
- Population Tubulin-Different-Phenotype (%) [4]: 50%
- Total Cell Count [4]: 343
- Population Apoptotic (%) [5]: 25%
- Population Fragmented Nuclei (%) [5]: 9%
- Population Healthy Nuclei (%) [5]: 77%
- Population Hoechst High Intensity Objects (%) [5]: 4%
- Population Membrane Permeable-Phenotype (%) [5]: 0%
- Population Mitochondria Different-Phenotype (%) [5]: 24%
- Population Mitotic Cells (%) [5]: 75%
- Population Normal (%) [5]: 95%
- Population Pyknosed Nuclei (%) [5]: 12%
- Population Tubulin-Different-Phenotype (%) [5]: 19%
- Total Cell Count [5]: 638
- Population Apoptotic (%) [6]: 54%
- Population Fragmented Nuclei (%) [6]: 7%
- Population Healthy Nuclei (%) [6]: 80%
- Population Hoechst High Intensity Objects (%) [6]: 7%
- Population Membrane Permeable-Phenotype (%) [6]: 1%
- Population Mitochondria Different-Phenotype (%) [6]: 47%
- Population Mitotic Cells (%) [6]: 45%
- Population Normal (%) [6]: 92%
- Population Tubulin-Different-Phenotype (%) [6]: 25%
- Total Cell Count [6]: 352
- Population Apoptotic (%) [7]: 41%
- Population Fragmented Nuclei (%) [7]: 6%
- Population Healthy Nuclei (%) [7]: 78%
- Population Hoechst High Intensity Objects (%) [7]: 6%
- Population Membrane Permeable-Phenotype (%) [7]: 0%
- Population Mitochondria Different-Phenotype (%) [7]: 57%
- Population Mitotic Cells (%) [7]: 58%
- Population Normal (%) [7]: 93%
- Population Pyknosed Nuclei (%) [7]: 14%
- Population Tubulin-Different-Phenotype (%) [7]: 45%
- Total Cell Count [7]: 539
- Population Apoptotic (%) [8]: 48%
- Population Fragmented Nuclei (%) [8]: 9%
- Population Healthy Nuclei (%) [8]: 80%
- Population Hoechst High Intensity Objects (%) [8]: 7%
- Population Mitochondria Different-Phenotype (%) [8]: 54%
- Population Mitotic Cells (%) [8]: 51%
- Population Normal (%) [8]: 92%
- Population Pyknosed Nuclei (%) [8]: 10%
- Population Tubulin-Different-Phenotype (%) [8]: 42%
- Total Cell Count [8]: 439
- Population Apoptotic (%) [9]: 15%
- Population Fragmented Nuclei (%) [9]: 13%
- Population Healthy Nuclei (%) [9]: 78%
- Population Hoechst High Intensity Objects (%) [9]: 4%
- Population Membrane Permeable-Phenotype (%) [9]: 2%
- Population Mitochondria Different-Phenotype (%) [9]: 16%
- Population Mitotic Cells (%) [9]: 84%
- Population Normal (%) [9]: 95%
- Population Pyknosed Nuclei (%) [9]: 7%
- Population Tubulin-Different-Phenotype (%) [9]: 13%
- Total Cell Count [9]: 963
- Population Apoptotic (%) [10]: 37%
- Population Fragmented Nuclei (%) [10]: 11%
- Population Healthy Nuclei (%) [10]: 79%
- Population Membrane Permeable-Phenotype (%) [10]: 0%
- Population Mitochondria Different-Phenotype (%) [10]: 29%
- Population Mitotic Cells (%) [10]: 62%
- Population Pyknosed Nuclei (%) [10]: 9%
- Population Tubulin-Different-Phenotype (%) [10]: 17%
- Total Cell Count [10]: 540
- Population Apoptotic (%) [11]: 27%
- Population Fragmented Nuclei (%) [11]: 13%
- Population Healthy Nuclei (%) [11]: 78%
- Population Hoechst High Intensity Objects (%) [11]: 6%
- Population Membrane Permeable-Phenotype (%) [11]: 0%
- Population Mitochondria Different-Phenotype (%) [11]: 44%
- Population Mitotic Cells (%) [11]: 72%
- Population Normal (%) [11]: 93%
- Population Pyknosed Nuclei (%) [11]: 7%
- Population Tubulin-Different-Phenotype (%) [11]: 33%
- Total Cell Count [11]: 781
- Population Apoptotic (%) [12]: 32%
- Population Fragmented Nuclei (%) [12]: 14%
- Population Healthy Nuclei (%) [12]: 79%
- Population Hoechst High Intensity Objects (%) [12]: 4%
- Population Mitochondria Different-Phenotype (%) [12]: 43%
- Population Mitotic Cells (%) [12]: 67%
- Population Normal (%) [12]: 95%
- Population Pyknosed Nuclei (%) [12]: 6%
- Population Tubulin-Different-Phenotype (%) [12]: 35%
- Total Cell Count [12]: 681
